Compound activity deposited in PubChem by several laboratories.
Mcl1 Noxa PPI = disrupts binding of human Mcl-1 to Noxa peptide; TR-FRET Mcl-1/Noxa peptide binding, 2 h; inhibition, % at 21.7 µM; 1.5% of 220,000 active;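 active means compounds that cut the protein-peptide binding signal by more than 50% relative to plate controls in a single-dose test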;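 further: His-tagged Mcl-1 with rhodamine Noxa BH3 peptide and terbium anti-His antibody; 0% = Mcl-1 plus Noxa peptide wells and 100% = peptide-only wells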
Target sequence (Q07820 whole entry, looked up): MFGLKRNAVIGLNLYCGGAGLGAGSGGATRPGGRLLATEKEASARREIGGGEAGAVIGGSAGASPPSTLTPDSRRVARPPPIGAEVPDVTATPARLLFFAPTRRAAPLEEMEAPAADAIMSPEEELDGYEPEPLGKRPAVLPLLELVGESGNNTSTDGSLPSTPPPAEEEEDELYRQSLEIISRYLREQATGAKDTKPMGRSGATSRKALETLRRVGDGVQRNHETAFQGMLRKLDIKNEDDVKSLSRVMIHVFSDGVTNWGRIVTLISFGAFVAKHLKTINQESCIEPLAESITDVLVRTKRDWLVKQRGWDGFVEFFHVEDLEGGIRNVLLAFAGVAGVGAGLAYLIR
Mcl1 Bid PPI = Mcl-1/Bid interaction inhibition; Q07820; TR-FRET Mcl-1/Bid-Dy647 peptide binding, 1536-well; inhibition, % at 21.7 µM; 0.97% of 220,000 active; AID 1021;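 active means compounds that cut the binding signal by more than half at the single screening dose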;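 further: His-tagged Mcl-1 with europium anti-His antibody binding Bid BH3 peptide; 0% = Mcl-1 plus peptide wells and 100% = peptide-only wells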
Hck Nef HTS = inhibitors of human Hck kinase activated by Nef; P08631; Recombinant Hck-YEEI plus Nef, Z-Lyte FRET kinase assay; inhibition, % at 20 µM; 0.68% of 220,000 active; AID 463187;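 active means Hck-Nef kinase inhibition above about 50%, limit read from the data; inactive means inhibition below that limit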;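 further: 0% = DMSO with Hck plus Nef and 100% = Hck alone without Nef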
Mcl-1 Bim block = inhibitors of Bim-Mcl-1 interaction, human | Q07820 | Bead-based flow cytometry, Bim peptide-Mcl-1 binding | inhibition, % at 10 µM | 0.1% of 190,000 active | AID 1009; in the data active means inhibition above about 40%;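 further: 0% = no compound tracer wells and 100% = peptide blocker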
14-3-3 Bad PPI = disrupts binding of bovine 14-3-3 zeta to phospho-Bad peptide; P63103; TR-FRET 14-3-3zeta/Dy647-pBad peptide displacement, 1 h; inhibition, % at 21.7 µM; 0.71% of 220,000 active;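 active means inhibition above about 70%, limit read from the data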;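 further: 0% = full 14-3-3 plus peptide FRET controls and 100% = background without 14-3-3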
Calb biofilm kill = mixture kills Candida albicans biofilm cells; 0.02% of 120,000 active; AID 1242; inhibition, % at 7.6 µM; C. albicans biofilm persisters + clotrimazole, fluorescence viability; primary screen in compound mixtures of four per well;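 further: compounds exposed to preformed 24 h biofilms for 48 h; 0% = untreated biofilm control and 100% = clotrimazole plus chlorhexidine kill blank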
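Incubation: 24 h biofilm formation, then 48 h compound exposure, 37 °C | Material: C. albicans biofilms | Buffer or medium: RPMI/MOPS medium, pH 7.0 | Measured by: 2-h Alamar Blue fluorescence, 535/590 nm excitation/emission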
* = called active by the depositor; · = no result given; [ ] = another dose, or the depositor's remark. This is a sample that favours compounds with a hit; in the whole collection about 3.2% have one here.

SMILES	Mcl1 Noxa PPI	Mcl1 Bid PPI	Hck Nef HTS	Mcl-1 Bim block	14-3-3 Bad PPI	Calb biofilm kill
COCc1cc(=O)n2[nH]c(-c3ccsc3-n3c(C)ccc3C)cc2n1	69*	-25	3	-3	5	·
O=C(NCc1nc2ncc(Br)cc2[nH]1)c1ccccc1	6	73*	0	-1	-6	·
CC(=O)C1=C(C)NC(SCC(=O)c2ccc(F)cc2)=C(C#N)C1CC(C)C (stereo not drawn)	52*	-16	6	-9	-6	9
COc1ccccc1NC(=O)NCC(=O)Nc1c(C)cccc1C	-3	-13	20	-1	-12	34
O=c1c(OC2OC(CO)C(O)C(O)C2O)c(-c2ccc(O)c(O)c2)oc2cc(O)cc(O)c12 (stereo not drawn)	21	-10	-2	2	-8	17
CCOc1ccc(NC(=O)c2oc3ccccc3c2NC(=O)CC)cc1	-11	78*	0	0	10	·
COc1ccc2nc(S(=O)Cc3ncc(C)c(OC)c3C)[nH]c2c1 (stereo not drawn)	84*	11	6	-1	-4	14
CCOc1ccc(C(C)=O)cc1N1C(=O)C2C3C=CC(O3)C2C1=O (stereo not drawn)	63*	8	0	0	2	·
Cc1cc(C)c(C#N)c(SCC(=O)C2CC2)n1	13	-29	21	·	-10	21
Cc1ccc(CN2CCN(C(=O)c3ccco3)CC2)cc1	-4	-11	14	0	-7	13
C=CC(=O)NCC1OCCc2ccccc21 (stereo not drawn)	-5	-29	17	-3	-10	9
COc1ccc(/C=C2\SC(=S)N(CCCC(=O)NNC(=O)c3ccccc3O)C2=O)cc1	12	16	28	-3	3	24
CN(C)Cc1cc(O)c(CN(C)C)cc1O	60*	-153	-160	·	9	18
CC(C)COC(=O)C1[C@H]2C(=O)N(Cc3cccs3)C[C@]23C=C[C@H]1O3 (stereo partly drawn)	17	-6	0	0	-1	·
CCCNC(=O)c1c(N)n(-c2cccc(OC)c2)c2nc3ccccc3nc12	16	-1	77*	0	-8	·
N#CCC(=O)Nc1ccc(C(=O)OCC(=O)N(Cc2ccccc2)C2CCS(=O)(=O)C2)cc1 (stereo not drawn)	19	-5	21	-2	-17	-8
Cc1c(C)c2cc(Cl)c(O)c(CN(C)C)c2oc1=O	10	-27	87*	0	-2	·
Cc1sc2nc(C)n(/N=C/c3ccc(O)cc3O)c(=O)c2c1C	22	-20	7	0	-4	13
COc1ccccc1C(=O)N=Nc1c(O)[nH]c2ccc([N+](=O)[O-])cc12	78*	-10	33	26	29	-4
Cc1ccc(S(=O)(=O)N(C(=O)c2ccncc2)c2ccc(OC(=O)c3ccncc3)c3ccccc23)cc1	59*	-38	2	-9	19	17
CCn1c(CNC(=O)c2ccco2)nnc1SCC(=O)Nc1cc(C(F)(F)F)ccc1Cl	-16	-7	1	0	-1	·
CC(C)CN(CC(C)C)C(=O)COc1ccccc1C(N)=O	4	-12	22	0	-9	16
Nc1nc(CCl)nc(Nc2cccc3ccccc23)n1	25	-5	2	·	-3	14
CCN(CC)S(=O)(=O)c1ccc(-c2nnc(SC)o2)cc1	0	-3	1	0	-8	·
COc1ccccc1C1NC=C([N+](=O)[O-])C=C1[N+](=O)[O-] (stereo not drawn)	77*	-1	4	-7	22	16
O=C(c1cc(-c2cccs2)nc2ccccc12)N1CCN(c2ccccc2O)CC1	7	-25	17	2	-2	6
COc1cc(C2NC(=S)NC(C)=C2C(=O)Nc2ccc(C)cc2)ccc1O (stereo not drawn)	6	-47	21	0	-6	13
O=C(N/N=C/c1cccc([N+](=O)[O-])c1)c1cccc2cc[nH]c12	13	-9	20	0	-20	-1
O=C(Nc1ccc(F)cc1F)N1CCN(CCc2ccccc2)CC1	3	-15	19	·	3	27
CCCCOCC1CC(CC#CCN2CCCCC2)C(=O)O1 (stereo not drawn)	23	-9	16	2	78*	-6
